IC50 data for one compound are collected here from ChEMBL document CHEMBL1155063 (Bioorg Med Chem, 2008).

In the assay the target is Telomerase reverse transcriptase (Homo sapiens, UniProt O14746). As to the kind of experiment: Inhibition of G-quadruplex-induced human TERT in H1299 cells by TRAP assay. Format: cell-based. An outline of the steps: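 Modified TRAP assay using 2 µg total lysate from H1299 lung cancer cells as the telomerase source. Compounds were tested at 1, 5, 10 and 20 µM. Products were resolved on 10% polyacrylamide gels and stained with SYBR Green. A Taq-polymerase internal control was included, along with positive and negative controls.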

Usually IC50 stands for the concentration that gives 50% inhibition.

Telomerase reverse transcriptase, sequence (O14746 whole entry): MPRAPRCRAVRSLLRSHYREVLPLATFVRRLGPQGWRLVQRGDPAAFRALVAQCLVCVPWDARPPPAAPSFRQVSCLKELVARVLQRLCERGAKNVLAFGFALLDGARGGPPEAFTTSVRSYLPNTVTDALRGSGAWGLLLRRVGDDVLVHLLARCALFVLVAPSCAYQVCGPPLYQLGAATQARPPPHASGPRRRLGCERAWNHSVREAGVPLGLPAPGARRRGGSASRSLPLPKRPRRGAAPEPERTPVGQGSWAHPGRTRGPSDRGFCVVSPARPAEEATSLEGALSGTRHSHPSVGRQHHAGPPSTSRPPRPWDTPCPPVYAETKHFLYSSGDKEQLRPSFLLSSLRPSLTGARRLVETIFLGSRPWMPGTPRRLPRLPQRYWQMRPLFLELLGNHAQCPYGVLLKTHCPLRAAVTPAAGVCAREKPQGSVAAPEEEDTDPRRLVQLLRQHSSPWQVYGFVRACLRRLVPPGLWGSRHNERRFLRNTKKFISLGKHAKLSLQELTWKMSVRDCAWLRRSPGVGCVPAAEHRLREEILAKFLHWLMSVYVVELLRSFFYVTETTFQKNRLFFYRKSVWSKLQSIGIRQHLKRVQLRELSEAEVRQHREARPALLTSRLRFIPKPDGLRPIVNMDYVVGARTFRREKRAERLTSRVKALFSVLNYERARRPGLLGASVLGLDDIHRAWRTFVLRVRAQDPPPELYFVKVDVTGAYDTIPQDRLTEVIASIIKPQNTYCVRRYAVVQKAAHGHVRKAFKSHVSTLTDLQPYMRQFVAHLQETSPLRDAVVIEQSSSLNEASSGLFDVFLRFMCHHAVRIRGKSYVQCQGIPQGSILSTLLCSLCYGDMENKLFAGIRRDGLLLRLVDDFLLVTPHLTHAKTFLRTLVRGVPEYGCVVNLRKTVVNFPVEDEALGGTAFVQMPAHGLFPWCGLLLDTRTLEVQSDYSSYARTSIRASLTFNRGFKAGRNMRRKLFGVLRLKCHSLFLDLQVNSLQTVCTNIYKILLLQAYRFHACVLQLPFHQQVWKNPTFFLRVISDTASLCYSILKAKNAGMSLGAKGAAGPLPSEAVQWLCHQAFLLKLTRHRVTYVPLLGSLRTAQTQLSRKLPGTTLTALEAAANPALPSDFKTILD

On to `O=C(CCN1CCCC1)Nc1ccc2c(c1)C(=O)c1cc(NC(=O)CCN3CCCC3)ccc1C2=O`, for which half-maximal inhibition (IC50) was put at 6.7 µM.
